5 compounds from ChEMBL document CHEMBL4017511, “Discovery of Fragment-Derived Small Molecules for in Vivo Inhibition of Ketohexokinase (KHK)” (J Med Chem, 2017) can be followed below.

Converted amounts (≈) assume the structure as drawn. The source made the active and inactive calls. No cut-off for these calls is given here.

The nature of data set [1]: Octanol/water partition coefficient, log D of the compound at pH 7.4 by shake-flask method. The format is physicochemical. In a few lines: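 LogD measured by shake-flask octanol:water partition at pH 7.4.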
Data set [2] in a line: Apparent clearance in human liver microsomes. The format is ADME, microsome. To be noted: read-out: CLH(app). Background: Microsomes from liver hold many membrane-bound enzymes, among them those of drug oxidation.
Data set [3] deals with T1, Ketohexokinase (Homo sapiens, UniProt P50053).
T1 sequence (P50053 whole entry): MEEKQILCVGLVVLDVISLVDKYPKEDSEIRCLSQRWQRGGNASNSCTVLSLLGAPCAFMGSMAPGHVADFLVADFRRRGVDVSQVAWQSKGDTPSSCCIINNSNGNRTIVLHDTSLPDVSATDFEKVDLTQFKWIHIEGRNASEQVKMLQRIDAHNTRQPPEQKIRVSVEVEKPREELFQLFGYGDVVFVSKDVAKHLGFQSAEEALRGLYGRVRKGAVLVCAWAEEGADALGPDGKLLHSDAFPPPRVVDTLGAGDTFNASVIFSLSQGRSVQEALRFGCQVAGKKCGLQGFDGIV
Nature of the data set: Inhibition of recombinant human N-terminal His-tagged KHK expressed in Escherichia coli BL21(DE3) using fructose as substrate incubated for 30 mins followed by ATP addition measured for 30 mins by pyruvate kinase-lactate dehydrogenase coupled enzyme assay. To be noted: read-out: IC50. In a few lines: (§1)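 Thrombin-cleaved (His-tag removed) human or rat KHK at 10 nM, preincubated 30 min at room temperature with compound (11-point series, 2.5% DMSO). Started with 0.2 mM ATP; NADH A340 read kinetically for 30 min. IC50 from nonlinear fit of percent inhibition; mean of replicates.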

In data set [4] the test system is Rattus norvegicus. The data set can be described thus: Unbound Cmax in rat at 300 mg/kg, po. Format: ADME, organism-based. To be noted: in vivo. In a few lines: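 Rats given 300 mg/kg orally in 0.25% HPC-SL/0.05% DOSS vehicle. Free plasma concentrations determined; mean ± SD, n = 3 per data point.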
A short description of data set [5]: Fraction unbound in human plasma at 10 uM measured at 2 to 24 hrs by equilibrium dialysis method. The format is ADME, cell-free.
The nature of data set [6]: Thermodynamic solubility of compound at pH 7.4. The format is physicochemical. To be noted: buffer, read-out: Therm_solubility. The method in brief:
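Thermodynamic solubility determined at pH 7.4.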

Data set [7] is described as follows: Apparent permeability in RRCK cells by LC-MS/MS analysis. Format: ADME, cell-based, Canis lupus familiaris, MDCKII-LE. To be noted: dog, MDCK.
In data set [8] the target is T2, Ketohexokinase (Rattus norvegicus, UniProt Q02974).
T2 sequence (Q02974 whole entry): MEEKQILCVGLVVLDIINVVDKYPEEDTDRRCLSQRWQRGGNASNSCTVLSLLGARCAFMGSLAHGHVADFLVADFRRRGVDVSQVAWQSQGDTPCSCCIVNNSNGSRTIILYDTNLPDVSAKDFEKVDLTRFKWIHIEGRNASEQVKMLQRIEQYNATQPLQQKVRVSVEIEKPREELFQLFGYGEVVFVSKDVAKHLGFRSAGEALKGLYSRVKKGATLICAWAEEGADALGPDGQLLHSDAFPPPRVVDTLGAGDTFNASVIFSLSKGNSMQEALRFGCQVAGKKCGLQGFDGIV
The data set can be described thus: Inhibition of recombinant rat N-terminal His-tagged KHK expressed in Escherichia coli BL21(DE3) using fructose as substrate incubated for 30 mins followed by ATP addition measured for 30 mins by pyruvate kinase-lactate dehydrogenase coupled enzyme assay. To be noted: read-out: IC50. The method in brief: as §1

The target in data set [9] is T3, Ketohexokinase (Homo sapiens) (UniProt P50053).
T3 sequence (whole entry): T1 sequence (P50053 whole entry)
Nature of the data set: Inhibition of recombinant full length human His-tagged KHK expressed in Escherichia coli BL21(DE3) using at 240 uM by 1D NMR-STD spectroscopic method. In a few lines: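 Full-length His-tagged human KHK (tag retained) at 5 μM in 50 mM Tris-d, 100 mM NaCl, 2 mM TCEP-d, 5% glycerol-d, pH 7.5, 298 K. AMP-PMP at 240 μM served as positive control. Saturation-transfer difference NMR used 512 scans and 3 s Gaussian on/off-resonance saturation. Binding was called from positive difference signals, with ligands assigned against each fragment's 1D 1H reference spectrum.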

Data set [10] has as its target T1, Ketohexokinase. Nature of the data set: Binding affinity to full length recombinant human biotin-labeled KHK by SPR assay. The method in brief: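 Full-length biotinylated KHK captured on a streptavidin sensor (7000-8000 RU). Run buffer was 50 mM HEPES pH 7.4, 150 mM NaCl, 0.01% P20, 500 µM TCEP, 3% DMSO at 25 °C. Eleven 2-fold concentrations from 300 µM top, stop-flow with 60 s association and ≥120 s dissociation. Data double-referenced and DMSO-corrected; KD by steady-state affinity fit, n=1.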
Background: SPR reads the build-up and loss of mass on a sensor chip optically.

For orientation: logD means the decadic logarithm of the distribution of all forms, ionised or not, between an organic phase and buffer at a given pH. A high value points to higher lipophilicity. As a reminder, the IC50 is the midpoint of a concentration-inhibition curve. Compound `C[C@@]1(O)CCN(c2c(C#N)c(C(F)(F)F)nc3cc[nH]c23)C1` gave a log distribution coefficient (logD) in data set [1] of 2.1. Further, the microsomal CLint in data set [2] was under 8 µL/min/mg. Moreover, in data set [3], the IC50 turned out to be 24.2 µM.

In general, fraction unbound refers to free concentration divided by total concentration. A word on the Papp: it is a coefficient for how fast a substance crosses the barrier. `C[C@]1(O)CCN(c2c(C#N)c(C(F)(F)F)nc3cc[nH]c23)C1` displayed a fCmax in [4] of 1.3 µM. The same compound came in with a free fraction (fraction unbound) at 10 µM in [5] of 0.032. In data set [6], the solubility thermodynamic came to 147 µM (≈ 45.6 µg/mL). The compound further returned a pH-dependent lipophilicity (logD) in [1] of 2.2. Moreover, the microsomal CLint in data set [2] is under 8 µL/min/mg. For the same compound, the Papp in [7] is 14 ×10⁻⁶ cm/s. The IC50 in data set [3] was determined as 0.67 µM; in [8], 0.64 µM.

A word on the Kd: it is the concentration at which binding is half-saturated. `Cc1cc(C)c(C#N)c(N2CCOCC2)n1`: the inhibition result in data set [9] is “Active”. In addition, the dissociation constant Kd in [10] was found to be 62 µM. Besides, in [3], the concentration for half-maximal inhibition (IC50) came out at 319 µM.

In the case of `C[C@]1(O)CCN(c2nc(N3CCN(CCO)CC3)cc(C(F)(F)F)c2C#N)C1`, the logD in [1] amounted to 2.2. The microsomal CLint in data set [2] came to 14 µL/min/mg. Besides, the 50% inhibitory concentration (IC50) in [3] stood at 1.03 µM.

On to `N#Cc1cc(F)c(N)nc1Cl`, for which the inhibition entry in data set [9] is “Active”. Moreover, in data set [10], the Kd came to 103 µM. Also, the IC50 in [3] was over 500 µM.
